PTK2B oligo ant – antagonists of human Pyk2 oligomerization. Q14289. 0.83% of 99,000 active. z-score (the deposit names both 25 µM and 10 µM). Q293 cells, Pyk2 FERM NanoBiT luminescence; hits give low values. AID 1347419;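 active = Z-score of -3 or lower, scaled per plate to the spread of control and sample wells; inactive = z-score above -3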;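 also: negative z-score means lost luminescence so less FERM oligomerization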
Target sequence (Q14289 whole entry, looked up): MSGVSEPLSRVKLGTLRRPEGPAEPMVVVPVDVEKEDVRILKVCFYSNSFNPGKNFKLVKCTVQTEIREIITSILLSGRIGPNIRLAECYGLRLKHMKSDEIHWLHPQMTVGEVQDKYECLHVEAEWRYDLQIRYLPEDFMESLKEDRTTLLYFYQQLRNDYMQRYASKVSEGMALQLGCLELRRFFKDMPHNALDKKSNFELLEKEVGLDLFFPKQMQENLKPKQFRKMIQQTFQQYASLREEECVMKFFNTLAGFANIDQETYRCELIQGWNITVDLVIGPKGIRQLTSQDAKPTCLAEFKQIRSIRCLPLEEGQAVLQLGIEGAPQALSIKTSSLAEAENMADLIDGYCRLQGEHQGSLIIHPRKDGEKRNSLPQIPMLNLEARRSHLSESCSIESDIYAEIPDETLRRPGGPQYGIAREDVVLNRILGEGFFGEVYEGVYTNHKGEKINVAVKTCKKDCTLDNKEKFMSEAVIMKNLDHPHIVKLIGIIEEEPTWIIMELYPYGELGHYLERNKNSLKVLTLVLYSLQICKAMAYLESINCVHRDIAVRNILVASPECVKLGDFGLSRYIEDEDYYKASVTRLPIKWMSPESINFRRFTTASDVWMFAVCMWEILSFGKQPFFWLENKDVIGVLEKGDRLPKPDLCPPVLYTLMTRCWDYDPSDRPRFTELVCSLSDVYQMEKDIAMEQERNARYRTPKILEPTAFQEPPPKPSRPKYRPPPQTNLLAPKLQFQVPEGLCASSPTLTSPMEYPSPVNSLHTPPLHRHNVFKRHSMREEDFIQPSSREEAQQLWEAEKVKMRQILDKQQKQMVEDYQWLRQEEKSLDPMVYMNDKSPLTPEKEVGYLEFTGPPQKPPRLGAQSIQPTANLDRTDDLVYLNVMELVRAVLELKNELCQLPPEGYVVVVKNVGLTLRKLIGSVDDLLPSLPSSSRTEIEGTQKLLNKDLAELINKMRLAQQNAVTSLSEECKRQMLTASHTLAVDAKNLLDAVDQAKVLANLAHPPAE
HCT116 PTEN-null – growth suppressors of cells with PTEN tumor suppressor deletion; HCT116 PTEN-null viability, CellTiter-Glo, 60 h; hits give low values; viability, % at 10 µM; 1.2% of 140,000 active; AID 827;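 active = viability at or below a set limit, 4 SD under the median of all tested compounds, cut at about 3.7% in these data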;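 also: PTEN knockout HCT116 line with beta catenin targeted HCT116 as companion control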
Lung fibro prol – blocks proliferation of human lung fibroblasts; LL 47 human lung fibroblast viability, ATP luminescence; hits give low values; viability, % at 10 µM; 1.1% of 85,000 active;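 active = viability at or below 50% in the single dose screen; inactive = viability above 50%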;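 also: compound exposure lasted 72 h before the ATP readout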
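Times – overnight cell rest, 72 h compound treatment at 37 °C · Test system – human lung fibroblast line LL 47, low passage · Amount – 1,150 cells in each well · Controls – cell-only wells, no compound · Doses – 0.1% DMSO in all compound wells · Measured by – CellTiter-Glo luminescence · Buffer or medium – IMEM plus 15% FBS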
bCat KO growth – beta-catenin-lacking colon tumor cell growth suppression; 1.5% of 140,000 active; viability, % at 10 µM; HCT116 beta-catenin knockout viability, CellTiter-Glo, 60 h; hits give low values;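 active = viability at or under a set limit, the compound median less 4 SD, cut at about 6% in these data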
HUVEC prolif 384 – blocks proliferation of human endothelial cells; HUVEC proliferation, CellTiter-Glo luminescence, 72 h; hits give low values; viability, % at 10 µM (by protocol); 1.1% of 86,000 active; AID 648;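 active = viability at or below 30%; inactive = viability above 30%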
H69AR growth 86K – growth inhibitors of human H69AR lung tumor cells; H69AR lung tumor viability, ATP luminescence, 72 h; hits give low values; viability, % at 10 µM; 6% of 85,000 active; AID 598;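 active = viability at or below 40%; inactive = viability above 40%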;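 also: multidrug resistant small cell line overexpressing MRP-1 efflux transporter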
Hits are given with their value; - = inactive; . = no result given. The full list was thinned out, with hits kept by preference.

SMILES | PTK2B oligo ant | HCT116 PTEN-null | Lung fibro prol | bCat KO growth | HUVEC prolif 384 | H69AR growth 86K
Cc1ccsc1/C=N/NC(=O)C1CC(=O)N(c2ccccc2)C1 (stereo not given) | . | - | . | - | . | .
CSc1nc2nc3c(c(=O)n2[nH]1)CCCC3 | - | - | - | - | - | -
CCN(CC)C(=S)SSC(=S)N(CC)CC | . | 0.9 | . | 1.1 | . | .
COc1ccc(CCNC(=O)c2ccc3c(=O)n(Cc4ccco4)c(=S)[nH]c3c2)cc1OC | - | - | - | - | - | 10.6
C=CCOc1ccc(/C=C/C(=O)Nc2ccc(C(=O)NC)cc2)cc1 | . | - | . | - | . | .
O=c1cc(-c2c(F)c(F)c(F)c(F)c2F)oc2c(F)c(F)c(F)c(F)c12 | . | 1.5 | 17 | 1.6 | 1.6 | 1.0
N#CC1=C(N)Oc2cc(O)ccc2C1c1ccncc1 (stereo not given) | - | - | - | - | - | -
COCCNS(=O)(=O)c1cc(C)c(C)cc1C | . | - | . | - | . | .
COc1ccc(C(=O)Oc2c(CN3CCOCC3)cc(Cl)c3cccnc23)cc1OC | . | . | 7.2 | . | - | 1.5
Cc1ccc(/C=N\NC(=O)C2CN(S(=O)(=O)c3ccccc3)CCN2S(=O)(=O)c2ccccc2)cc1 (stereo not given) | . | - | . | - | . | .
O=C(CN(C1CC1)S(=O)(=O)c1ccc(S(=O)(=O)N2CCCCCC2)cc1)Nc1ccccc1 | - | - | - | - | - | 37
COc1ccc(CCNC(=O)CN2CCN(c3cccc(Cl)c3)CC2)cc1OC | - | - | - | - | - | -
CN(C(=O)c1ccc(Cl)cc1)C1=CCCCC1CCC#N (stereo not given) | - | - | - | - | - | -
COc1ccc(C(C(=O)OC(C)CN(C)C)c2ccccc2)cc1 (stereo not given) | - | - | . | - | . | .
Oc1ccc(-c2nccc(-c3cccs3)n2)cc1 | - | - | . | - | . | .
c1ccc(-n2cnc3cc(NCc4ccccn4)ccc32)cc1 | -3.4 | - | - | - | - | -
CCCCc1nc2ccccc2c(=O)n1NC(=O)c1c(O)c2c(n(CC(C)C)c1=O)CCCC2 | - | - | - | - | - | 9.7
O=C(CSc1cccc[n+]1[O-])c1cc2ccccc2o1 | - | 2.7 | - | 4.7 | - | -
O=C1c2[nH]nc(-c3ccccc3O)c2C(c2ccccc2)N1Cc1ccco1 (stereo not given) | - | - | - | - | - | .
C#CCSc1nnc(-c2cc3c(C(F)(F)F)nn(C)c3s2)n1C | - | - | . | - | . | .
CN(C)S(=O)(=O)c1ccc(NC(=O)c2c(F)cccc2Cl)cc1 | - | - | - | - | - | -
Cc1ccc(NC(=O)C(OC(=O)c2ccc(C=O)cc2)c2ccccc2)cc1Cl (stereo not given) | . | - | . | - | . | .
Cc1nc2ccc(Cl)cc2nc(C)/c1=N\O | - | - | - | - | - | 5.6
O=[N+]([O-])c1ccc(/C=N/Nc2ccc3ccccc3c2)o1 | . | - | . | - | . | .
Cc1ccccc1-n1c(SCC(=O)c2cc(C)n(C)c2C)nnc1-c1cccnc1 | - | - | - | - | - | 38.5
SMILES | PTK2B oligo ant | HCT116 PTEN-null | Lung fibro prol | bCat KO growth | HUVEC prolif 384 | H69AR growth 86K
COC(=O)c1ccccc1OCCCN(C)C | . | - | . | - | . | .
COc1cc(/C=C2/CCC/C(=C\c3cc(O)c(OC)c(Cl)c3)C2=O)cc(Cl)c1O | -4.2 | 1.9 | . | 2.0 | . | .
CCCCCn1c(=NC(=O)c2ccco2)c(C(=O)OCC)cc2c(=O)n3ccccc3nc21 | - | - | - | - | - | 27
CSc1nsc(/C=C/Nc2cccc(Cl)c2)c1C#N | - | - | - | - | - | 29
COc1c(Cl)cc(C(=O)Nc2ccccc2C(=O)O)cc1Cl | -3.08 | - | . | - | . | .
Cc1cc2nc(SCC(=O)Nc3nonc3C)c3c(c2cc1C)CCCC3 | - | - | - | - | - | -
Cc1ccccc1C(=O)c1cccn1CC(=O)NCc1ccc2c(c1)OCO2 | - | - | - | - | - | -
COc1ccc(C(=O)Nc2cccc(-c3nnc(-c4ccco4)o3)c2)cc1 | - | - | - | - | - | 24
O=S(=O)(NCc1ccccc1)c1ccc(S(=O)(=O)N(Cc2ccccn2)Cc2ccco2)cc1 | - | - | - | - | - | -
CC(C)(C)c1ccc(COn2c(=O)c(-c3ccco3)[n+]([O-])c3ccccc32)cc1 | - | - | - | - | - | 34
CC(C)Cn1c(N)c(C(=O)CSc2cc(Cl)ccc2Cl)c(=O)n(C)c1=O | . | - | . | - | . | .
O=C(CCCCCn1c(=S)[nH]c2cc3c(cc2c1=O)OCO3)N1CCN(C2CCCCC2)CC1 | - | 2.7 | 4.8 | - | - | 2.2
CC1(C)C2CCC1(C)C(OCC[N+](C)(C)CC(=O)OC1CCCCC1)C2 (stereo not given) | . | - | . | - | . | .
CCOC(=O)c1c(NC(C)=O)sc2c(OC)c(Br)ccc12 | - | - | - | - | - | 38
O=S(=O)(c1ccc(F)cc1)N(CCO)CC(O)Cn1c2ccccc2c2ccccc21 (stereo not given) | - | - | - | - | - | 12.6
Cc1ccc(NC(=O)CSc2nnc(-c3cccnc3)n2-c2ccc(C)cc2)cc1 | - | - | - | - | - | 26.5
Cc1ccc(/C=C/C(=O)N2CCC(Cc3ccccc3)CC2)cc1 | . | - | . | - | . | .
CCCCOc1cccc(C(=O)N(Cc2cccs2)C2CCS(=O)(=O)C2)c1 (stereo not given) | - | - | - | - | - | 37
COc1ccc(CNC(=O)C(=O)NCC2OCCN2S(=O)(=O)c2cccs2)cc1 (stereo not given) | . | - | . | - | . | .
COC(=O)CSC1=C(C#N)C(c2cccc(F)c2)CC(=O)N1 (stereo not given) | - | - | - | - | - | 28.4
c1ccc(-c2cc(-c3nn4c(-c5ccco5)nnc4s3)c3ccccc3n2)cc1 | - | - | - | - | - | 27
CCCc1nnc(NC(=O)c2c(O)c3cccc4c3n(c2=O)CCC4)s1 | . | . | - | . | - | 6.0
Clc1ccc2c(N/N=C/c3ccc(Br)cc3)ccnc2c1 | . | 1.3 | . | 1.5 | . | .
O=C(O)c1ccccc1C(=O)N(Cc1ccccc1)Cc1ccccc1 | - | - | - | - | - | -
CCCCn1cnc2cc(NCc3ccncc3)ccc21 | - | - | - | - | - | -
SMILES | PTK2B oligo ant | HCT116 PTEN-null | Lung fibro prol | bCat KO growth | HUVEC prolif 384 | H69AR growth 86K
N=c1c2c(-c3ccccc3)c(-c3ccccc3)n(Cc3ccco3)c2ncn1Cc1ccccc1 | - | 1.9 | 32 | 1.1 | 2.1 | 9.9
Cc1ccsc1/C=N\NC(=O)Cn1nnc2ccccc21 | . | - | . | - | . | .
CCOc1cc(-c2c(C#N)c(N)nc3c2CCc2ccccc2-3)ccc1O | . | - | . | - | . | .
O=c1[nH]c(=O)n(Cc2ccco2)c2c1C(C(F)(F)F)(C(F)(F)F)N=C(CCc1ccccc1)N2 | -4 | - | - | - | - | -
O=C(CC(Nc1ccccc1)C(=O)O)c1ccccc1 (stereo not given) | - | - | - | - | - | -
COc1ccc(-c2csc(NC(=O)c3ccc(S(=O)(=O)N4CCc5ccccc5C4)cc3)n2)cc1 | . | - | . | - | . | .

Compound activity: PubChem BioAssay, several laboratories
